Measurements: PMC8415080 (Pharmacology Research & Perspectives, 2021)

Experiments:
ferret = experiment: Ferret model of emesis; format: in vivo; conditions: increasing doses; for induction of emesis (retches and vomits): 2 h test
patients [1] = conditions: no reference given; cited from earlier work
H460 cells [2] = experiment: Mitochondria respiration profiling; format: cell-based, human
Method in brief: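 On the XF96, basal OCR was followed by injection of test compound doses (10X), then oligomycin (1 µg/ml), FCCP, and rotenone plus antimycin A (1 µM each). Cycles were 4 min mix, 3 min measure; control injections were medium. OCR expressed as fold of vehicle.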

H460 cells [3] = experiment: Proliferation assay; format: cell-based, human
H460 cells [4] = experiment: Apoptosis assay; format: cell-based, human
H460 cells [5] = experiment: Total and mitochondrial ATP content; format: cell-based, human
Method in brief: (§1)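 Cells (8000/well) were incubated 18 h at 37℃ (5% CO2). Test compound was added at half‐log doses, final 10 nM–10 µM, to paired plates for 1 h, with or without 100 µM iodoacetate. ATP was read by CellTiter‐Glo luminescence: mitochondrial ATP with iodoacetate, global ATP without. Mean ± SD.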

[6] = target: Complex I purified from bovine heart (Bos taurus, UniProt P03887+P17694+P42026); experiment: MitoTox Complex I OxPhos Activity Assay; format: biochemical
Method in brief: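 MitoTox Complex I kit: Complex I purified from bovine heart and immunocaptured on the plate by specific antibodies. Activity followed as the decrease in absorbance at 340 nm from NADH oxidation.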

CCK2R = CCK2R (Homo sapiens, UniProt P32239); experiment: Cerep in vitro safety screen, competition with reference ligand binding; conditions: 10 µM
Method in brief: (§2)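 Cerep in vitro safety screen: test compound at 10 µM assessed for competition with reference ligand binding across a panel of 300 receptors.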

OATP1B3 = OATP1B3 (Homo sapiens, UniProt Q9NPD5); experiment: In vitro transporter inhibition; format: in vitro ADME
H460‐LKB1 cells [7] = experiment: Apoptosis assay; format: cell-based, human; conditions: H460‐LKB1, even at 10 µM
[8] = tested on: mitochondria isolated from liver of OF1; format: biochemical; conditions: 7.5 µM
Method in brief: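 Polarographic measurement of oxidation and phosphorylation rates in mitochondria isolated from liver of female OF1 mice, over a range of test compound doses.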

OAT1 = OAT1 (Homo sapiens, UniProt Q4U2R8); experiment: In vitro transporter inhibition; format: in vitro ADME
A2AR = A2AR (Homo sapiens, UniProt P29274); experiment: Cerep in vitro safety screen, competition with reference ligand binding; conditions: 10 µM
Method in brief: as §2

H460 WT cells = experiment: mTOR/AMPK pathway signaling; format: cell-based, human; conditions: WT H460, over 60 min
LL/2 cells [9] = experiment: Apoptosis assay; format: cell-based, mouse; conditions: LL/2, even at 10 µM
[10] = Tissue distribution after single oral administration; format: in vivo, C57BL/6J mice; conditions: male, C57BL/6J, mouse, 30 mg/kg
[11] = tested on: OxPhos‐Eµ‐Myc and glycolytic‐Eµ‐Myc lymphoma cells; experiment: In vitro cell death assay; format: cell-based, mouse; conditions: 10 µM, 24 h, DAPI positive cells
Method in brief: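 Primary Eμ‐Myc cells were maintained in DMEM with 10% FBS, 2‐mercaptoethanol (50 µM), L‐asparagine (0.37 mM) and HEPES (10 mM, pH 7.4). Cells (2 × 10^5/well) were exposed to test compound or DMSO for 24 h, stained with DAPI (0.5 µg/ml) and analysed by flow cytometry. Cell death = % DAPI‐positive in treated cells ÷ % DAPI‐positive in control. Mean of 4 independent experiments, 5 clones per group.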

[12] = tested on: H460‐luc2 orthotopic tumors; experiment: Orthotopic H460 lung tumor model; format: in vivo, Balb/CJ‐Nude mice; conditions: 30 mg/kg p.o. QD from D7
Method in brief: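 Male Balb/c Nude mice, 7 weeks old, were anaesthetised i.p. with Rompun (20 mg/kg) plus Imalgene (100 mg/kg). They were inoculated intrabronchially via an oral catheter with 25 µl of H460‐Luc2 cells at 20 million/ml in PBS. Mice were allocated by bioluminescence at D7 and dosed orally at 30 mg/kg daily for 15 days (3 mg/ml in PEG200/Solutol HS15/water 30%/5%/65%, 10 ml/kg) or vehicle; n = 9/group. Imaging at D7/D14/D21 used 12 min post i.p. D‐luciferin (2 mg). Tumors were measured at termination; t‐test.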

[13] = tested on: glycolytic‐Eµ‐Myc lymphoma; experiment: B‐cell lymphoma in vivo study, glycolytic‐Eµ‐Myc; set-up: species or system C57BL/6 mice; conditions: 30 mg/kg p.o. QD, glycolytic‐Eµ‐Myc‐bearing mice
Method in brief: (§3)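 Syngeneic female C57BL/6J Ola Hsd mice, 6 weeks old, received 1 × 10^5 viable Eμ‐Myc cells in PBS by tail vein. Oral dosing began 6 days later, when inguinal nodes became palpable: 30 mg/kg daily at 10 ml/kg in PEG200/Solutol HS15/water (30%/5%/65%), or vehicle alone; n = 10/group. Weight and node palpation every 2–3 days. Mice sacrificed at illness signs; node tumors and spleens weighed. Kaplan–Meier survival, log‐rank test.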

LL/2 cells [14] = experiment: Proliferation assay; format: cell-based; conditions: Mus musculus, LL/2, read-out: apparent IC50 proliferation
H460‐LKB1 cells [15] = experiment: mTOR/AMPK pathway signaling; format: cell-based, human; conditions: H460‐LKB1, within minutes after exposure
CCK1R = CCK1R (Homo sapiens, UniProt P32238); experiment: Cerep in vitro safety screen, competition with reference ligand binding; conditions: 10 µM
Method in brief: as §2

MDA‐MB231 cells = experiment: Mitochondrial ATP content; format: cell-based; conditions: Homo sapiens, MDA-MB-231, 1 h, read-out: IC50 mitochondrial ATP production
Method in brief: as §1

OxPhos‐Eµ‐Myc lymphoma = experiment: B‐cell lymphoma in vivo study, OxPhos‐Eµ‐Myc; set-up: species or system C57BL/6 mice; conditions: 30 mg/kg p.o. QD, OxPhos‐Eµ‐Myc‐bearing mice
Method in brief: as §3

MRP2 = MRP2 (Homo sapiens, UniProt Q92887); experiment: In vitro transporter inhibition; format: in vitro ADME
P‐gp = P‐gp (Homo sapiens, UniProt P08183); experiment: In vitro transporter inhibition; format: in vitro ADME; conditions: expressed in MDCKII
MLK2 = MLK2 (Homo sapiens, UniProt Q02779); experiment: DiscoverX KiNativ in situ kinase selectivity panel on live Jurkat cells; format: cell-based; conditions: 10 µM
[16] = tested on: mouse acute myeloid leukemia; conditions: ref Luna Yolba, in revision; cited from earlier work
BCRP = BCRP (Homo sapiens, UniProt Q9UNQ0); experiment: In vitro transporter inhibition; format: in vitro ADME
198 kinases = experiment: DiscoverX KiNativ in situ kinase selectivity panel on live Jurkat cells; format: cell-based; conditions: 10 µM
[17] = Plasma pharmacokinetics after intravenous and oral administration; format: in vivo, C57BL/6J mice
Method in brief: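 Plasma pharmacokinetics in C57BL/6J mice: intravenous test compound at 3 mg/kg, and escalating oral doses of 10, 30 and 75 mg/kg.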

KARPAS 422 cells [18] = experiment: Proliferation assay; format: cell-based; conditions: Homo sapiens, KARPAS-422, read-out: IC50 proliferation
Hep3B cells = experiment: Mitochondrial ATP content; format: cell-based; conditions: Homo sapiens, 1 h, read-out: IC50 mitochondrial ATP production
Method in brief: as §1

OCT1 = OCT1 (Homo sapiens, UniProt O15245); experiment: In vitro transporter inhibition; format: in vitro ADME
OATP1B1 = OATP1B1 (Homo sapiens, UniProt Q9Y6L6); experiment: In vitro transporter inhibition; format: in vitro ADME
KARPAS 422 cells [19] = experiment: Glucose and lactate levels; format: cell-based, human
H460‐LKB1 cells [20] = experiment: Total and mitochondrial ATP content; format: cell-based, human; conditions: H460‐LKB1, whatever the dose
Method in brief: as §1

U87 cells = experiment: Mitochondrial ATP content; format: cell-based; conditions: Homo sapiens, U-87 MG, 1 h, read-out: IC50 mitochondrial ATP production
Method in brief: as §1

patients [21] = conditions: 18 patients with advanced solid tumors; cited from earlier work

Sequence of OATP1B3 (Q9NPD5 whole entry): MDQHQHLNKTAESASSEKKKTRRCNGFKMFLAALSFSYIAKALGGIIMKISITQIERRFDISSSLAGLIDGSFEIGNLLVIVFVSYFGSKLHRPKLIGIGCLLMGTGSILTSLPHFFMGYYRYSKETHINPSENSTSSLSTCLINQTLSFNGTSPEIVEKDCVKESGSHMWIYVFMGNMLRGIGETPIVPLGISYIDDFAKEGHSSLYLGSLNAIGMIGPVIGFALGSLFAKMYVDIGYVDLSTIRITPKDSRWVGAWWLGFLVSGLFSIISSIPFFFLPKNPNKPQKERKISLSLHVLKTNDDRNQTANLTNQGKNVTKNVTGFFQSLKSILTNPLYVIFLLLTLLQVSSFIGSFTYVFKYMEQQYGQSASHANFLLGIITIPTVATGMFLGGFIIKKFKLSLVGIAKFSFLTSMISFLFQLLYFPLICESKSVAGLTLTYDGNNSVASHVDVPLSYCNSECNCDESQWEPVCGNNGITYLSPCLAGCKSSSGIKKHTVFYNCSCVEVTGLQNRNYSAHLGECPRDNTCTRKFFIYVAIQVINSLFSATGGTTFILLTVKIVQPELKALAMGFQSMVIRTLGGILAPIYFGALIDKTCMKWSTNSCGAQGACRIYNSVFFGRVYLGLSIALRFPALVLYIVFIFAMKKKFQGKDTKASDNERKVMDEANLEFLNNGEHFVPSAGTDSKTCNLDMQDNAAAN
Sequence of MRP2 (Q92887 whole entry, species assumed): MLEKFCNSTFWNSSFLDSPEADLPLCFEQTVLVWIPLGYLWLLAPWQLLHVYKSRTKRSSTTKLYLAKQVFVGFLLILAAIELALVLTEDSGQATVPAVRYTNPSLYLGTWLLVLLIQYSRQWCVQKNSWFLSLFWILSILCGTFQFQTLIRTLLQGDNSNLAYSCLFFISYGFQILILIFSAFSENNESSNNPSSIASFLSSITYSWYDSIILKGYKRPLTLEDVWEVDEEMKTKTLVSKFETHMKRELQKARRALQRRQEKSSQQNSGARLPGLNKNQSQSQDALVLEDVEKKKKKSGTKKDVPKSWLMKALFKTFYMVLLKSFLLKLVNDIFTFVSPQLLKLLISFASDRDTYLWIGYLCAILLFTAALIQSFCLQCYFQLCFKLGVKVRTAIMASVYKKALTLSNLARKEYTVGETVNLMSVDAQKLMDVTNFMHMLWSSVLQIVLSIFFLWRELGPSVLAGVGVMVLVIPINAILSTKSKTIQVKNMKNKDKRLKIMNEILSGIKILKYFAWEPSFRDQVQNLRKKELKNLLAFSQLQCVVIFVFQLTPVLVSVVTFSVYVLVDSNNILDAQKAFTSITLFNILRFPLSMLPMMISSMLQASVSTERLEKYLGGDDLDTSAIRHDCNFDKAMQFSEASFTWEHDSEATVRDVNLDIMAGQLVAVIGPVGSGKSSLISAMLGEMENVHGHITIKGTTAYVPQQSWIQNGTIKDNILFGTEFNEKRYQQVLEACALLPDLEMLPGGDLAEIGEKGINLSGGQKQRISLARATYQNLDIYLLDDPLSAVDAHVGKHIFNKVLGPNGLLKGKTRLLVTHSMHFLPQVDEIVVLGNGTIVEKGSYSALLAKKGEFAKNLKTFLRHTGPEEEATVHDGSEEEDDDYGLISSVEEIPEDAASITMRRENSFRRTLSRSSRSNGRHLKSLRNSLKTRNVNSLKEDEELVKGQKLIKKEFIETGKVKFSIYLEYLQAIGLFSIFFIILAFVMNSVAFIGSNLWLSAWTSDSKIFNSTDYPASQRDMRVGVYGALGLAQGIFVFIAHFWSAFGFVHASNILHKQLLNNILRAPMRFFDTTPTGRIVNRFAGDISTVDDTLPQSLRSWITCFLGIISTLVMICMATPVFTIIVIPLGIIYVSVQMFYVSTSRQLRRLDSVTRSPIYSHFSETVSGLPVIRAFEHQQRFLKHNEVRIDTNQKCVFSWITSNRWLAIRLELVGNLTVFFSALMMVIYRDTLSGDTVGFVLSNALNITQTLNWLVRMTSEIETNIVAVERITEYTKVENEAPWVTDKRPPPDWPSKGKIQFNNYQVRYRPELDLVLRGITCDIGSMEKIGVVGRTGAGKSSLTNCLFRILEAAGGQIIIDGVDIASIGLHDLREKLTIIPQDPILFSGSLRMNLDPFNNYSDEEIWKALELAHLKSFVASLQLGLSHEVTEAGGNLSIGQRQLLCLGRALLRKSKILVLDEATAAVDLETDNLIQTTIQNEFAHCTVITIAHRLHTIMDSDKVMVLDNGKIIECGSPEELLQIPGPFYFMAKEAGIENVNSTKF
Sequence of OATP1B1 (Q9Y6L6 whole entry): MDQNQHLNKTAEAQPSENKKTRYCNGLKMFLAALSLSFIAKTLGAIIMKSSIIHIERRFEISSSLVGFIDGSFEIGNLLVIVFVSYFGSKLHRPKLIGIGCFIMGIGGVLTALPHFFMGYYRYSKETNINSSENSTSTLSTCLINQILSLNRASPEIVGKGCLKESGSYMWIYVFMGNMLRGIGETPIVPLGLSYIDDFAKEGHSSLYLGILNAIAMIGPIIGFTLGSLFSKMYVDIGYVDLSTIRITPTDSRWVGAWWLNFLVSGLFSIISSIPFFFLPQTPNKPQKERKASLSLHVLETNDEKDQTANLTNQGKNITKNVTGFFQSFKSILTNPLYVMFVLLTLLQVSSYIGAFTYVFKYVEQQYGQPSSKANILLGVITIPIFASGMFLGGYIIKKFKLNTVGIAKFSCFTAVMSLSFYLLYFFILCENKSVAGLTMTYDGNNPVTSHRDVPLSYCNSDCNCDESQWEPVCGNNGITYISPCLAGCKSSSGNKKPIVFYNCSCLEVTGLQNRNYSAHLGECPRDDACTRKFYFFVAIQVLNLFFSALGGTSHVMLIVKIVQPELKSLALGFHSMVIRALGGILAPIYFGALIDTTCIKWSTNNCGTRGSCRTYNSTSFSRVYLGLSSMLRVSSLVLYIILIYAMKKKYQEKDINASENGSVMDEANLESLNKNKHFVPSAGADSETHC
Sequence of MLK2 (Q02779 whole entry): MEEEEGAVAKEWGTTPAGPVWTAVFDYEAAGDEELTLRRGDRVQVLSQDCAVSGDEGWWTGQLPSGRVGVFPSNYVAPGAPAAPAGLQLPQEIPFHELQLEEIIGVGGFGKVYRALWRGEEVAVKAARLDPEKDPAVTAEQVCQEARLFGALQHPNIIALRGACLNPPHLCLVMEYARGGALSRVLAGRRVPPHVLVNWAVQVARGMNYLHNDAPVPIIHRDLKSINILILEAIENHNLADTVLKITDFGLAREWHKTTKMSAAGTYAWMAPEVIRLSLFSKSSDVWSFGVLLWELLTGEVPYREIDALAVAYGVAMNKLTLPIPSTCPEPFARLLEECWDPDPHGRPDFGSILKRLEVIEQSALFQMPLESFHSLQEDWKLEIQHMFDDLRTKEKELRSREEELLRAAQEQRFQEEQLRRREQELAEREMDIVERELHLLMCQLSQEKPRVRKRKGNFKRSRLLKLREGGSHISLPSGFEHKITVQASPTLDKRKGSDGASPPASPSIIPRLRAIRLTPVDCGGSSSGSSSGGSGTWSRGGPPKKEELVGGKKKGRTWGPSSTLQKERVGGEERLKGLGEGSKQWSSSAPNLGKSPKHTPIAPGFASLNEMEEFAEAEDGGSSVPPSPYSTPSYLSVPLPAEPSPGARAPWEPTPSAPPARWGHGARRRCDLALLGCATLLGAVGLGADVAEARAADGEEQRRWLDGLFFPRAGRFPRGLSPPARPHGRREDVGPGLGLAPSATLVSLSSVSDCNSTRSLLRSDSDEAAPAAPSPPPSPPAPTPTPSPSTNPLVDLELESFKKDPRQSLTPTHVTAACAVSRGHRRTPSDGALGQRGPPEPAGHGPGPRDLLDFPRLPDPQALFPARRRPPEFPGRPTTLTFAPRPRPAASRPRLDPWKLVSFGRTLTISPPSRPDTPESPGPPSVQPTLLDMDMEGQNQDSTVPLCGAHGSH
Sequence of BCRP (Q9UNQ0 whole entry, species assumed): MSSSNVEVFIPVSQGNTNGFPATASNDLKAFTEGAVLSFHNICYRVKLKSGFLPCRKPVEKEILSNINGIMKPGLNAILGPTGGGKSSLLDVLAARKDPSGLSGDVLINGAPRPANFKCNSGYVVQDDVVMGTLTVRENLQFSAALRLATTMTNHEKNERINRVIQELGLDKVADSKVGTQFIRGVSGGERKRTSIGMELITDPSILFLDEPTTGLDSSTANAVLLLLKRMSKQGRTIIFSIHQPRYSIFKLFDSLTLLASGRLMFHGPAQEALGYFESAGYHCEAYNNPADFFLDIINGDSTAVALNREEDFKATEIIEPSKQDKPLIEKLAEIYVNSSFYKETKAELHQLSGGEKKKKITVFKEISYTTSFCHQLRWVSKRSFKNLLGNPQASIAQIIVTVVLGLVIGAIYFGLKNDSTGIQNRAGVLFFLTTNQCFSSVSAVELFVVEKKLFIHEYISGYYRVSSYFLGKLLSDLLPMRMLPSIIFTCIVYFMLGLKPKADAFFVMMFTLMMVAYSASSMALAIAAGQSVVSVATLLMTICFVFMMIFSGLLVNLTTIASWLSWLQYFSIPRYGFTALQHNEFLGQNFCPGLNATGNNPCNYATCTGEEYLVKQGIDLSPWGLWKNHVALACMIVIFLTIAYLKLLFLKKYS
Sequence of CCK1R (P32238 whole entry, species assumed): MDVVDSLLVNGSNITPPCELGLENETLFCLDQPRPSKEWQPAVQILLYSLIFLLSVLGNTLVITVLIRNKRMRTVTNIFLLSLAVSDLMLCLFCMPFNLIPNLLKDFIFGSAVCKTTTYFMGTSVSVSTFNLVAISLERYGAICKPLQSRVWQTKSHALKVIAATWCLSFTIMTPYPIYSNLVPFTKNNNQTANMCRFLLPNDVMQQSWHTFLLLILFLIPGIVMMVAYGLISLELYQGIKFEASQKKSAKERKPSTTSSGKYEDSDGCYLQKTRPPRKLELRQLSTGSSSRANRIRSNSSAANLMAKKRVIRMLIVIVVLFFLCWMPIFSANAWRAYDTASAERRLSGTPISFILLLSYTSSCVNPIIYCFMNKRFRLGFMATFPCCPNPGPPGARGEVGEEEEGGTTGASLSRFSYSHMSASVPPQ

## Cc1cc(-c2nc(-c3ccc(OC(F)(F)F)cc3)no2)nn1Cc1ccnc(N2CCN(C3CC3)CC2)c1 [BAY87‐2243, reference compound]
ferret
  what limited dose escalation: limited by toxicity
  induction of emesis (retches and vomits): induced retches and vomits from half of the first patient Cmax
Patients [1]
  emesis in patients, clinical phase 1: induction of emesis in patients
H460 cells [2]
  dose at which an effect on OCR is detected: above 100 nM
H460 cells [3]; H460
  dose at which proliferation is significantly inhibited: less than or equal to 1 nM
H460 cells [4]; H460
  dose at which apoptosis is significantly affected (printed: inhibited): less than or equal to 1 nM
H460 cells [5]
  dose at which mitochondrial ATP production is significantly inhibited: less than or equal to 1 nM

## COc1ccc(C(O)COc2ccc(-c3csc(-c4ccc(OCC(O)c5ccc(OC)c(OC)c5)cc4)n3)cc2)cc1OC (stereo not shown) [EVT‐701, 1‐(3,4‐dimethoxyphenyl)‐2‐[4‐[2‐[4‐[2‐(3,4‐dimethoxyphenyl)‐2‐hydroxy‐ethoxy]phenyl]‐thiazol‐4‐yl]‐phenoxy]ethanol]
[6]
  IC50: 300 nM
CCK2R
  increase of ligand binding to CCK2R: more than 50%
OATP1B3
  IC50: 2400 ± 200 nM
ferret
  what limited dose escalation: by solubility
  induction of emesis (retches and vomits): didn't
H460‐LKB1 cells [7]
  induction of apoptosis: no induction of apoptosis
[8]
  inhibition of NADH oxidation and phosphorylation of ADP into ATP: 80%
OAT1
  IC50: > 30000 nM
A2AR
  decrease of ligand binding to A2AR: more than 50%
H460 WT cells
  4E‐BP1, Raptor and ACC phosphorylation: unaffected
LL/2 cells [9]
  cell death induction: no significant cell death
[10]; brain
  Kp: 0.25
[10]; heart
  Kp: 4.2
[10]; kidney
  Kp: 4.5
[10]; liver
  Kp: 5.9
[10]; lung
  Kp: 2.3
[10]; pancreas
  Kp: 4.5
[11]
  sensitivity to cell death induction, OxPhos‐Eµ‐Myc vs glycolytic‐Eµ‐Myc cells: more sensitive
[12]
  decrease of tumor volume at D21: 60%
[13]
  overall survival: no effect
  weight of lymphomas vs Vehicle: similar
[13]; data not shown
  progression‐free survival: no effect
LL/2 cells [14]
  IC50: 295 ± 52 nM
H460 cells [3]; Homo sapiens, NCI-H460, read-out: apparent IC50 proliferation
  IC50: 68 ± 27 nM
H460‐LKB1 cells [15]
  phosphorylation of 4E‐BP1 (Serine 65), Raptor and ACC downstream of AMPK: increased phosphorylation state
CCK1R
  increase of ligand binding to CCK1R: more than 50%
MDA‐MB231 cells
  IC50: 52 ± 18 nM
OxPhos‐Eµ‐Myc lymphoma
  lymphomas harvested vs Vehicle: significantly smaller
  overall survival: significant increase
OxPhos‐Eµ‐Myc lymphoma; not shown
  progression‐free survival: significant increase
MRP2
  IC50: > 30000 nM
P‐gp
  P‐gp transport: not affected
MLK2
  increase of MLK2 activity: more than 30%
[16]
  rescue of inhibitory effect on respiration: rescued by succinate
BCRP
  IC50: 4100 ± 2700 nM
198 kinases
  inhibition of kinase activity, any of the 198 kinases of the panel: ≤ 30%
[17]; AUC of 10 mg/kg oral dose vs AUC of intravenous dose, 10 mg/kg
  F (bioavailability): 64%
[17]; C57BL/6J, mouse, plasma, po, 10 mg/kg
  half-life: 4.1 h
[17]; oral 10, 30 and 75 mg/kg
  dose‐proportionality: conserved from 10 to 75 mg/kg
H460 cells [4]; Homo sapiens, NCI-H460, read-out: IC50 apoptosis induction
  IC50: 96 ± 28 nM
KARPAS 422 cells [18]
  IC50: 188 ± 50 nM
Hep3B cells
  IC50: 81 ± 12 nM
OCT1
  IC50: > 30000 nM
OATP1B1
  IC50: 1100 ± 100 nM
KARPAS 422 cells [19]
  glucose consumption and lactate release: increased glucose consumption and lactate release
H460‐LKB1 cells [20]
  total ATP: remains unchanged
U87 cells
  IC50: 74 ± 38 nM

## Cc1nc(-c2nc(-c3ccc(OC(F)(F)F)cc3)no2)nn1Cc1cccc(N2CCC(S(C)(=O)=O)CC2)c1 [IACS‐010759]
Patients [21]
  tolerability in phase 1: well‐tolerated
